Measurements as given in PubChem BioAssay.
The source made the active and inactive calls.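 Rule for the calls, unless noted: active = viability at or under a set limit in both replicates, limit being median viability minus 3 SD (cut at about 48% in these data, passing the limit was not always enough); inconclusive = at or under the limit in just one replicate; inactive = at or above the limit in both replicates.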

Experiments:
[1] = reducers of endogenous Her2 protein level, primary screen, SKBR3 breast tumor cells, AlphaScreen, ATP viability (AID 461;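 active = Her2 level under about 52% in both replicate screens, with viability over 70% of control, limit read from the data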;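 for Her2 level: lower value means less Her2 protein in the cells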;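 for viability: percent of carrier control wells set as 100% viability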); conditions: 18-24 h, measured here: SKBR3 viability, ATP luminescence, at 10 µM
[2] = molecular target: Receptor tyrosine-protein kinase erbB-2 (Homo sapiens) (UniProt P04626); assay: as above; conditions: 18-24 h, at 10 µM, stronger effect = lower value
[3] = SK-BR-3 cell growth inhibitors, pilot screen, 24 h, human (AID 572;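 active = viability at or below 10% of carrier control in both of two separate runs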;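 note: compound exposure lasted between 18 and 24 h rather than exactly 24 h; 100% = carrier-treated control wells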); conditions: SK-BR-3 viability, CellTiter-Glo luminescence, at 10 µM, stronger effect = lower value
[4] = HUVEC growth inhibition – cell-based, human, primary screen (AID 575;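 active = viability at or below 30% in both replicate assays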;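 note: 100% = median of untreated cell wells with 0.1% DMSO on each plate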); conditions: HUVEC proliferation, CellTiter-Glo luminescence, 72 h; at 10 µM; stronger effect = lower value
Procedure, shortened: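 Test system: primary human umbilical vein endothelial cells; medium: endothelial basal medium with 2% FBS plus growth supplements; dosing: 10 µM compound only; times: 72 h treatment at 37 °C; signal: CTG luminescence; read-out: % viability relative to median vehicle-well signal on each plate; control set: vehicle and MePR control wells; plate: 384-well, collagen-coated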

[5] = growth inhibitors of H69AR lung tumor, primary screen, human, duplicate replicates (AID 580); conditions: H69AR lung tumor cells viability, ATP luminescence, 72 h; at 10 µM; stronger effect = lower value;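 note: 100% = mean luminescence of untreated wells and 0% = no signal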
[6] = reversal of MRP1-mediated doxorubicin resistance, pilot screen, H69AR cells, doxorubicin co-treatment (AID 601;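 active = viability loss from added drug above about 55%, and viability with drug at most 40%, in both replicates, limit read from the data, passing the limit was not always enough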); conditions: CellTiter-Glo, 72 h, at 10 µM; for differential viability (reversal): stronger effect = higher value
[7] = 384-well plate pilot, post-Golgi transport modulator project, inhibition of yeast transport mutant growth (AID 636; in the data active = inhibition above about 31%); conditions: absorbance 615 nm, about 18 h, stronger effect = higher value
[8] = growth suppression of yeast trafficking mutant, preliminary HTS, modulators of trafficking downstream of Golgi apparatus project, 1536-format plate, OD 615 nm (AID 637; in the data active = inhibition above about 30%); conditions: yeast transport mutant growth, absorbance 615 nm, 18 h; stronger effect = higher value
[9] = H69AR cells + 2 uM doxorubicin, measured here: viability with 2 uM doxorubicin, stronger effect = lower value
[10] = H69AR cells, compound alone cytotoxicity

Sequence of Receptor tyrosine-protein kinase erbB-2 (Homo sapiens) (P04626 whole entry, looked up): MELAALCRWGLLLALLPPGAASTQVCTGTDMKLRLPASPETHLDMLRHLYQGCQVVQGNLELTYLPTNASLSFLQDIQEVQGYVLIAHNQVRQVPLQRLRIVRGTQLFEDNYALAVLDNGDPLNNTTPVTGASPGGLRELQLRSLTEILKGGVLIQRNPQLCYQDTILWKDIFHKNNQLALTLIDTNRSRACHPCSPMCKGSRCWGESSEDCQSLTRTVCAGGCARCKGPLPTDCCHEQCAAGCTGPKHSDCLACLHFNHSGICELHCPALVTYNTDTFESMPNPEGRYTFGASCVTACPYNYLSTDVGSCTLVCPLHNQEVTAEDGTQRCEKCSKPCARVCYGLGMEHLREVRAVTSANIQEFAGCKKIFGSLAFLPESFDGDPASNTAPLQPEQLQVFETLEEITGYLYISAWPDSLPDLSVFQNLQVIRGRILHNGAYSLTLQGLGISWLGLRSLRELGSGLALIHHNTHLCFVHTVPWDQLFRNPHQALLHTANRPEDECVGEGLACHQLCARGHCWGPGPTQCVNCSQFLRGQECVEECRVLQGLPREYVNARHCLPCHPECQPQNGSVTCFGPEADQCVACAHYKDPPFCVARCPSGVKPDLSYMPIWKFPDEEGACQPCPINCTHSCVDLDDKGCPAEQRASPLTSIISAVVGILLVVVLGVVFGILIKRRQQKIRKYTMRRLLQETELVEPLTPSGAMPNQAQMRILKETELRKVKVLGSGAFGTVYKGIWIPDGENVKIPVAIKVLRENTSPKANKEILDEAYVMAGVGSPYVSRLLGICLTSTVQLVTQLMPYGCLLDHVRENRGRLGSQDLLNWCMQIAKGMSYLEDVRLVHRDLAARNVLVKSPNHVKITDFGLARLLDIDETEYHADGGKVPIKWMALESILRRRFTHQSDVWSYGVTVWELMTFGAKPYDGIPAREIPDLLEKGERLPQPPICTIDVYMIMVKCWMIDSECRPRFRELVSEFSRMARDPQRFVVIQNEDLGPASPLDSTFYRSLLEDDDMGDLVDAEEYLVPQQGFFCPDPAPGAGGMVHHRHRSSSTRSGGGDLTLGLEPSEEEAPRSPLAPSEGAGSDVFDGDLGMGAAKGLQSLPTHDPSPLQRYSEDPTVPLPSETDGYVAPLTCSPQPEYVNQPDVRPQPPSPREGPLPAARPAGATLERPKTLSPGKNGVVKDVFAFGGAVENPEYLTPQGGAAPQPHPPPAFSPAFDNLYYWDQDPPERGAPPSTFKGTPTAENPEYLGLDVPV

Compound | viability [1] | Her2 level [2] | viability [3] | viability [4] | viability [5] | differential viability (reversal) ([6]; H69AR cells + 2 uM doxorubicin) | viability [6, 9] | viability [6, 10] | inhibition [7] | inhibition [8]
CCC(=O)N[C@@H]1CC(C(C)(C)NC(=O)CC)CC=C1C (stereo not given in full) | 105% | 83.5% (inactive) | 105% (inactive) | 93.4% (inactive) | 86.4% (inactive) | -1% (inactive) | 87.4% | 86.4% | -5.33% (inactive) | -0.33% (inactive)
O=C(O)c1c(Cl)c(Cl)c(Cl)c(Cl)c1C(=O)N1CCOCC1 | 109% | 90% (inactive) | 109% (inactive) | 106% (inactive) | 95.7% (inactive) | 2.91% (inactive) | 92.8% | 95.7% | -5.97% (inactive) | 0.16% (inactive)
COc1ccc(CCn2c(NCCCN3CCOCC3)nc3c2c(=O)[nH]c(=O)n3C)cc1 | 84.5% | 86% (inactive) | 84.5% (inactive) | 76.6% (inactive) | 87.3% (inactive) | 0.365% (inactive) | 86.9% | 87.3% | 4.13% (inactive) | 30.3% (active)
COC(=O)c1cc(NS(=O)(=O)c2ccc3c(c2)CCC(=O)N3)cc(C(=O)OC)c1 | 112% | 86% (inactive) | 112% (inactive) | 94.2% (inactive) | 96.5% (inactive) | 1.56% (inactive) | 95% | 96.5% | 0% (inactive) | -2.86% (inactive)
O=C(O)c1cccc(CN2C(=O)SC(Nc3ccccc3)C2=O)c1 (stereo not given) | 110% | 89% (inactive) | 110% (inactive) | 83% (inactive) | 103% (inactive) | 8.78% (inactive) | 94% | 103% | -4.8% (inactive) | 2.95% (inactive)
COc1ccc(-c2nnc(-c3cccs3)o2)cc1OC | 75% | 110% (inactive) | 75% (inactive) | 92.7% (inactive) | 94.6% (inactive) | 1.17% (inactive) | 93.5% | 94.6% | -3.78% (inactive) | -3.93% (inactive)
CCCCCc1c(O)c2ccccc2[nH]c1=O | 108% | 91.5% (inactive) | 108% (inactive) | 124% (inactive) | 98.1% (inactive) | 3.62% (inactive) | 94.5% | 98.1% | -1.71% (inactive) | 2.46% (inactive)
O=c1oc2ccccc2n1CCc1ccccc1 | 109% | 97.5% (inactive) | 109% (inactive) | 84.6% (inactive) | 93.7% (inactive) | 9.07% (inactive) | 84.6% | 93.7% | -5.92% (inactive) | 0.98% (inactive)
c1cn(C23CC4CC(CC(C4)C2)C3)cn1 | 113% | 88% (inactive) | 113% (inactive) | 104% (inactive) | 92.3% (inactive) | 8.21% (inactive) | 84.1% | 92.3% | -5.6% (inactive) | 1.94% (inactive)
CN(C)S(=O)(=O)c1ccc(C(=O)NCc2cccs2)cc1 | 82% | 87% (inactive) | 82% (inactive) | 101% (inactive) | 101% (inactive) | 8.48% (inactive) | 92.8% | 101% | -4.05% (inactive) | 3.81% (inactive)
S=c1[nH]nc(Cc2ccccc2)n1-c1ccccc1 | 108% | 112% (inactive) | 108% (inactive) | 113% (inactive) | 92.9% (inactive) | 6.14% (inactive) | 86.7% | 92.9% | -4.1% (inactive) | -6.33% (inactive)
CCOC(=O)Nc1c(C(=O)OC)[nH]c2cccc(OC)c12 | 76% | 112% (inactive) | 76% (inactive) | 106% (inactive) | 104% (inactive) | 13% (inactive) | 91% | 104% | 3.03% (inactive) | 9.52% (inactive)
CC(NC(=O)CSc1n[nH]c(=O)n1C1CC1)C12CC3CC(CC(C3)C1)C2 (stereo not given) | 91.5% | 106% (inactive) | 91.5% (inactive) | 91.6% (inactive) | 99.8% (inactive) | 6.17% (inactive) | 93.6% | 99.8% | -4% (inactive) | -5.41% (inactive)
Cn1c(=O)c2c(ncn2CC(O)CNc2ccc(Cl)cc2)n(C)c1=O (stereo not given) | 91% | 103% (inactive) | 91% (inactive) | 79.6% (inactive) | 89.9% (inactive) | 0.365% (inactive) | 89.5% | 89.9% | -0.53% (inactive) | -5.71% (inactive)
CC(C)OCCCNC(=O)c1cc2c(s1)CS(=O)(=O)C2 | 99% | 104% (inactive) | 99% (inactive) | 90.3% (inactive) | 94.6% (inactive) | -1.46% (inactive) | 96.1% | 94.6% | 1.03% (inactive) | -8.5% (inactive)
O=C(CSc1nnc(-c2ccncc2)n1-c1ccc(F)cc1)NC(=O)NCc1ccco1 | 132% | 89% (inactive) | 132% (inactive) | 89.1% (inactive) | 86% (inactive) | -1.76% (inactive) | 87.8% | 86% | -7.4% (inactive) | -3.97% (inactive)

Compound | viability [1] | Her2 level [2] | viability [3] | viability [4] | viability [5] | differential viability (reversal) ([6]; H69AR cells + 2 uM doxorubicin) | viability [6, 9] | viability [6, 10] | inhibition [7] | inhibition [8]
O=C(c1cccn2c(=O)c3cc(Cl)ccc3nc12)N1CCOCC1 | 95.5% | 104% (inactive) | 95.5% (inactive) | 98% (inactive) | 116% (inactive) | 20.2% (inactive) | 96% | 116% | -3.2% (inactive) | -5.32% (inactive)
COc1cccc(CNc2cccc3cccnc23)c1O | 102% | 82.5% (inactive) | 102% (inactive) | 73.5% (inactive) | 78.4% (inactive) | -14.6% (inactive) | 93% | 78.4% | -3.16% (inactive) | -1.97% (inactive)
Cc1cc(NC(=O)CCOc2ccccc2)no1 | 85.5% | 96.5% (inactive) | 85.5% (inactive) | 87% (inactive) | 88.6% (inactive) | 2.89% (inactive) | 85.7% | 88.6% | -2.34% (inactive) | 1% (inactive)
Cc1c(NC2=NC3(CCCCC3)Cc3ccccc32)c(=O)n(-c2ccccc2)n1C | 79.5% | 108% (inactive) | 79.5% (inactive) | 95.5% (inactive) | 92.5% (inactive) | 5.08% (inactive) | 87.5% | 92.5% | -5.13% (inactive) | 2.67% (inactive)
O=S(=O)(Cc1ccccc1)N1CCCCCC1 | 93% | 83.5% (inactive) | 93% (inactive) | 96.1% (inactive) | 101% (inactive) | 2.14% (inactive) | 98.8% | 101% | -5.81% (inactive) | 2.3% (inactive)
CCOC(=O)c1ccc(NC(=O)CCc2c(C)nc3ncnn3c2C)cc1 | 88% | 95.5% (inactive) | 88% (inactive) | 107% (inactive) | 92.7% (inactive) | -9.71% (inactive) | 102% | 92.7% | 1.37% (inactive) | -5.56% (inactive)
CCCC(O)(CCN(C)C)c1ccc(OC)cc1 (stereo not given) | 89% | 79.5% (inactive) | 89% (inactive) | 98.5% (inactive) | 88.3% (inactive) | 4.26% (inactive) | 84% | 88.3% | -0.26% (inactive) | 0.48% (inactive)
COc1cccc(Oc2cnc(N)nc2-c2ccc(OC)cc2O)c1 | 91.5% | 74.5% (inactive) | 91.5% (inactive) | 67.1% (inactive) | 10.8% (active) | -47.3% (inactive) | 58.2% | 10.8% | -0.52% (inactive) | -5.5% (inactive)
CCC(C)N=C1SCC(C)(/C=N/O)S1 (stereo not given) | 97% | 88.5% (inactive) | 97% (inactive) | 116% (inactive) | 104% (inactive) | 7.86% (inactive) | 95.8% | 104% | -2.37% (inactive) | -0.98% (inactive)
COC(=O)C1CCN(C(=O)c2sc3nc(-c4ccc(F)cc4)cn3c2C)CC1 | 76.5% | 92% (inactive) | 76.5% (inactive) | 99.8% (inactive) | 100% (inactive) | 22.1% (inactive) | 77.9% | 100% | -1.07% (inactive) | 0.81% (inactive)
O=C(Cn1nnc(-c2ccncc2)n1)Nc1ccc2c(c1)CCC2 | 112% | 93.5% (inactive) | 112% (inactive) | 107% (inactive) | 110% (inactive) | 13.3% (inactive) | 96.4% | 110% | -6.45% (inactive) | 2.38% (inactive)
Cc1ccc(NC2c3ncccc3C(=O)N2C2CCCCC2)cc1C (stereo not given) | 98.5% | 94.5% (inactive) | 98.5% (inactive) | 91.7% (inactive) | 92.7% (inactive) | -4.25% (inactive) | 97% | 92.7% | -3.78% (inactive) | 11.5% (inactive)
O=C(CSc1nnc2scc(-c3ccccc3)n12)N1CCN(Cc2ccccc2)CC1 | 89% | 97.5% (inactive) | 89% (inactive) | 103% (inactive) | 78.5% (inactive) | 8.52% (inactive) | 70% | 78.5% | -5.66% (inactive) | -0.32% (inactive)
CCC1SC2=NC(C)=C(C(=O)OC)C(c3ccc(C)cc3)N2C1=O (stereo not given) | 94% | 96% (inactive) | 94% (inactive) | 109% (inactive) | 99.6% (inactive) | 9% (inactive) | 90.6% | 99.6% | -3.51% (inactive) | -1.59% (inactive)
CCCOc1cccc(C2/C(=C(/O)c3ccccc3)C(=O)C(=O)N2CCN(C)C)c1 (stereo not given) | 108% | 93% (inactive) | 108% (inactive) | 99.5% (inactive) | 91.6% (inactive) | 2.56% (inactive) | 89.1% | 91.6% | -6.62% (inactive) | 1.75% (inactive)
Cc1ccccc1CSCC(=O)c1c(N)n(C)c(=O)n(C)c1=O | 86.5% | 86.5% (inactive) | 86.5% (inactive) | 106% (inactive) | 93.5% (inactive) | -2.12% (inactive) | 95.6% | 93.5% | -2.37% (inactive) | -2.22% (inactive)
